Measured values published in ChEMBL document CHEMBL3392986, “Hydroxamic acids block replication of hepatitis C virus” (J Med Chem, 2015).

What was measured:
Hepatitis C virus [1] = assay: Antiviral activity against HCV genotype 1b infected in human Huh7 cells at 10 uM after 3 days by luciferase reporter gene assay; type: functional, Hepacivirus hominis; settings: Huh-7, 72 h
Outline: (§1)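 Subgenomic luciferase replicon cells seeded at 6 X 10^3 per well. Next day, medium containing compound in DMSO, or DMSO alone, was added. After three days, luciferase read with ViViRen live-cell substrate. Percent inhibition is the triplicate average; 2mA served as control in single-dose runs.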

[2] = Cytotoxicity against human HuH7 cells assessed as inhibition of cell viability at 10 uM after 3 days by CellTiter 96 assay; type: cell-based, Huh-7; settings: read-out: INH
Outline: (§2)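 Replicon cells plated at 6 X 10^3 per well and treated the next day with compound in DMSO, DMSO alone or nothing for three days at 37 °C/5% CO2. Viability measured by CellTiter 96 AQueous One, absorbance 450 nm. Percent inhibition is the average of triplicate wells.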

[3] = Cytotoxicity against human HuH7 cells assessed as inhibition of cell viability after 3 days by CellTiter 96 assay
Hepatitis C virus [4] = assay: Antiviral activity against HCV genotype 1b infected in human Huh7 cells after 3 days by luciferase reporter gene assay; type: functional, cell-based, Hepacivirus hominis; settings: Huh-7, 72 h
[5] = Therapeutic index, ratio of CC50 for human HuH7 cells to EC50 for HCV genotype 1b infected in human Huh7 cells
Hepatitis C virus [6] = assay: Antiviral activity against HCV genotype 1b infected in human Huh7 cells at 1 uM after 3 days by luciferase reporter gene assay; type: functional, Hepacivirus hominis; settings: Huh-7, 72 h; outline: as §1
[7] = Cytotoxicity against human HuH7 cells assessed as inhibition of cell viability at 1 uM after 3 days by CellTiter 96 assay; type: cell-based, Huh-7; settings: read-out: INH; outline: as §2
Hepatitis C virus [8] = assay: Antiviral activity against HCV genotype 1b infected in human Huh7 cells assessed as reduction in viral RNA level at 2 uM after 3 days by RT-qPCR; type: functional, Hepacivirus hominis, Huh-7; parameters: scale not given: the % may be the effect or the level left
Outline: (§3)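 Replicon-bearing Huh7 cells, 6 X 10^3 per well, exposed to compound in DMSO or DMSO alone for three days at 37 °C/5% CO2. Replicon RNA quantified by TaqMan Cells-to-CT RT-qPCR with NS5B primers/probe, using GAPDH in parallel wells as reference. Level relative to DMSO-treated cells calculated as 2-∆∆CT. Triplicate wells.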

Hepatitis C virus [9] = assay: Antiviral activity against HCV genotype 1b infected in human Huh7 cells assessed as reduction in viral RNA level at 0.5 uM after 3 days by RT-qPCR; type: functional, Hepacivirus hominis, Huh-7; parameters: scale not given: the % may be the effect or the level left; settings: in the assay text read “2 uM” for “0.5 uM”; outline: as §3

SMILES	inhibition at 10 µM (Hepatitis C virus [1]) [%]	cytotoxicity at 72 h, 10 µM [2] [%]	CC50 at 72 h [3] [µM]	EC50 (Hepatitis C virus [4]) [µM]	selectivity ratio ([5]; HuH7 cells)	also measured
O=C(NO)c1cn(Cc2ccccc2)c2ccccc12	99	92	–	–	–	–
COc1ccc(Cn2ccc3ccc(C(=O)NO)cc32)cc1	–	–	11	1.8	6	–
O=C(/C=C/c1ccncc1)NO	20	0	–	–	–	–
Cc1ccc(/C=C/C(=O)NO)cc1	15	0	–	–	–	–
O=C(/C=C/c1ccccc1)NO	–	–	39	0.86	–	selectivity ratio ([5]; huh-7): 45
Nc1ccccc1NC(=O)/C=C/c1ccc(C(F)(F)F)cc1	94	82	–	–	–	–
O=C(O)/C=C/c1ccc(C(F)(F)F)cc1	19	0	–	–	–	–
O=C(NO)c1cn(-c2ccccc2)c2ccccc12	11	–	–	–	–	–
O=C(NO)c1ccc(C(F)(F)F)cc1	–	–	> 100	5.4	> 18	–
O=C(NO)c1c[nH]c2ccccc12	0	–	–	–	–	–
N#Cc1ccc(/C=C/C(=O)NO)cc1	99	18	–	–	–	inhibition at 1 µM (Hepatitis C virus [6]): 45%; cytotoxicity at 72 h, 1 µM [7]: 16%
O=C(CCc1ccc(C(F)(F)F)cc1)NO	35	0	–	–	–	–
O=C(C=C(c1ccccc1)c1ccccc1)NO	64	4	–	–	–	–
O=C(/C=C/c1ccc(C(F)(F)F)cn1)NO	–	–	13	0.38	34	–
O=C(/C=C/c1ccc(Cl)cc1)NO	–	–	> 50	6	> 8	–
O=C(/C=C/c1cccc(S(=O)(=O)Nc2ccccc2)c1)NO [BELINOSTAT]	–	–	0.68	0.12	–	selectivity ratio ([5]; huh-7): 6
Cc1[nH]c2ccccc2c1CCNCc1ccc(/C=C/C(=O)NO)cc1 [PANOBINOSTAT]	–	–	0.0035	–	–	–
NC(=O)/C=C/c1ccc(C(F)(F)F)cc1	6	1	–	–	–	–
O=C(/C=C/c1ccc(C(F)(F)F)nc1)NO	–	–	19	0.4	48	–
O=C(/C=C/c1c(F)cc(C(F)(F)F)cc1F)NO	–	–	12	0.54	22	–
O=C(NO)c1cc2ccccc2[nH]1	45	7	–	–	–	–
O=C(NO)c1cc2ccc([N+](=O)[O-])cc2s1	–	–	54	3.7	15	–
COc1ccc(/C=C/C(=O)NO)cc1	15	0	–	–	–	–
COC(=O)c1sc2ccccc2c1S(=O)(=O)c1ccccc1	5	0	–	–	–	–
O=C(NO)c1cc2ccccc2n1-c1ccccc1	41	15	–	–	–	–
O=C(NO)c1cc2ccccc2s1	–	–	28	1	28	–

SMILES	inhibition at 10 µM (Hepatitis C virus [1]) [%]	cytotoxicity at 72 h, 10 µM [2] [%]	CC50 at 72 h [3] [µM]	EC50 (Hepatitis C virus [4]) [µM]	selectivity ratio ([5]; HuH7 cells)	also measured
O=C(O)c1sc2ccccc2c1S(=O)(=O)c1ccccc1	19	2	–	–	–	–
O=C(NO)c1sc2ccccc2c1[S+]([O-])c1ccccc1 (stereo unspecified)	–	–	> 50	1.4	> 36	–
O=C(NO)c1cc2ccc(C(F)(F)F)cc2s1	83	13	–	–	–	inhibition at 1 µM (Hepatitis C virus [6]): 0%; cytotoxicity at 72 h, 1 µM [7]: 4%
O=C(NO)c1sc2ccccc2c1Sc1ccccc1	8	4	–	–	–	–
O=C(/C=C/c1ccccn1)NO	58	1	–	–	–	–
O=C(/C=C/c1ccc(C(F)(F)F)cc1)NO	–	–	25	0.14	178	–
O=C(/C=C/c1ccccc1C(F)(F)F)NO	40	5	–	–	–	–
O=C(NCC1(c2nc(-c3ccccc3)cs2)CCOCC1)c1cccc(-c2noc(C(F)(F)F)n2)c1	22	21	–	–	–	–
O=C(NO)c1cc2ccccc2o1	–	–	54	1.8	30	–
COC(=O)/C=C/c1ccc(C(F)(F)F)cc1	0	1	–	–	–	–
O=C(NO)c1cc2cc([N+](=O)[O-])ccc2s1	–	–	34	2.4	14	–
O=C(/C=C/c1ccc(C(F)(F)F)cc1Cl)NO	–	–	15	1.1	14	–
O=C(NO)c1cc2ccccc2n1Cc1ccccc1	82	28	–	–	–	–
CN1CCc2c(c3ccccc3n2Cc2ccc(C(=O)NO)cc2)C1 [TUBASTATIN A]	97	70	–	–	–	–
Nc1ccccc1NC(=O)c1ccc(CNC(=O)OCc2cccnc2)cc1 [ENTINOSTAT]	–	–	5.1	1.4	–	selectivity ratio ([5]; huh-7): 4
O=C(/C=C/c1ccc(C(F)(F)F)cc1F)NO	–	–	14	0.12	117	–
COc1cc(NC(=O)CCCCCCC(=O)NO)ccc1-c1cnco1	–	–	2.6	0.21	12	–
O=C(/C=C/c1ccc([N+](=O)[O-])cc1)NO	–	–	29	0.45	64	–
CS(=O)(=O)c1ccc(/C=C/C(=O)NO)cc1	93	0	–	–	–	inhibition at 1 µM (Hepatitis C virus [6]): 30%; cytotoxicity at 72 h, 1 µM [7]: 0%
O=C(/C=C/c1cccc(C(F)(F)F)c1)NO	43	6	–	–	–	–
O=C(/C=C/c1ccc(Cl)cc1Cl)NO [CINNAMIC ACID HYDROXAMATE]	–	–	8.1	0.078	104	–
O=C(NO)c1cc2cc(C(F)(F)F)ccc2s1	94	0	–	–	–	inhibition at 1 µM (Hepatitis C virus [6]): 16%; cytotoxicity at 72 h, 1 µM [7]: 10%
O=C(/C=C/c1cccnc1)NO	40	2	–	–	–	–
O=C(NO)c1cc2cc(Cl)ccc2s1	–	–	27	0.69	39	Activity (Hepatitis C virus [8]): 75%; Activity (Hepatitis C virus [9]): 75%
C/C(=C\C(=O)NO)c1ccccc1	–	–	59	3.2	18	–
